Results from ChEMBL document CHEMBL4364274, “Synthesis and biological activity of glycyrrhetinic acid derivatives as antitumor agents” (Eur J Med Chem, 2019).

How the values were obtained:
[1] = system: HeLa; experiment: Antiproliferative activity against human HeLa cells incubated for 72 hrs by MTT assay; format: functional, cell-based
Outline: (§1)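 Cells in exponential growth were plated at 3×10^3 cells/well and grown 24 h at 37 °C in 5% CO2. They were then exposed to a range of drug concentrations for 72 h. MTT (5 mg/mL solution) was added for 4 h, the medium was discarded, and formazan was dissolved in DMSO before reading A490. Drug-free wells served as blanks. % inhibition was calculated as 1 − (sample−blank)/(control−blank), and IC50 was taken as the concentration giving 50% inhibition.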

[2] = system: MCF7; experiment: Antiproliferative activity against human MCF7 cells incubated for 72 hrs by MTT assay; format: functional, cell-based; conditions: MCF7, 72 h; outline: as §1
[3] = system: HepG2; experiment: Antiproliferative activity against human HepG2 cells incubated for 72 hrs by MTT assay; format: functional, cell-based; conditions: HepG2, 72 h; outline: as §1
[4] = system: A549; experiment: Antiproliferative activity against human A549 cells incubated for 72 hrs by MTT assay; format: functional, cell-based; conditions: A549, 72 h; outline: as §1
[5] = system: MDCK; experiment: Cytotoxicity against MDCK cells incubated for 72 hrs by MTT assay; format: cell-based; conditions: Canis lupus familiaris; outline: as §1

Row | SMILES | IC50 [1] | IC50 [2] | IC50 [3] | IC50 [4] | IC50 [5]
1 | CC[C@H](C)[C@H](NC(=O)OC(C)(C)C)C(=O)N[C@H]1CC[C@]2(C)[C@H]3C(=O)C=C4[C@@H]5C[C@@](C)(C(=O)OCc6ccccc6)CC[C@]5(C)CC[C@@]4(C)[C@]3(C)CC[C@H]2C1(C)C | > 40 µM | > 40 µM | > 40 µM | > 40 µM | > 40 µM
2 | CN(CC(=O)N[C@H]1CC[C@]2(C)[C@H]3C(=O)C=C4[C@@H]5C[C@@](C)(C(=O)OCc6ccccc6)CC[C@]5(C)CC[C@@]4(C)[C@]3(C)CC[C@H]2C1(C)C)C(=O)OC(C)(C)C | > 40 µM | > 40 µM | > 40 µM | > 40 µM | > 40 µM
3 | CC1(C)[C@@H](NC(=O)[C@@H](N)Cc2ccccc2)CC[C@]2(C)[C@H]3C(=O)C=C4[C@@H]5C[C@@](C)(C(=O)OCc6ccccc6)CC[C@]5(C)CC[C@@]4(C)[C@]3(C)CC[C@@H]12 | 2.24 µM | 3.28 µM | 5.05 µM | 3.01 µM | 5.02 µM
4 | CC1(C)[C@@H](OC(=O)[C@@H](N)Cc2ccccc2)CC[C@]2(C)[C@H]3C(=O)C=C4[C@@H]5C[C@@](C)(C(=O)OCc6ccccc6)CC[C@]5(C)CC[C@@]4(C)[C@]3(C)CC[C@@H]12 | 18.8 µM | 14.4 µM | > 40 µM | 17 µM | 14.4 µM
5 | CC(C)(C)OC(=O)N1CCC[C@H]1C(=O)N[C@H]1CC[C@]2(C)[C@H]3C(=O)C=C4[C@@H]5C[C@@](C)(C(=O)OCc6ccccc6)CC[C@]5(C)CC[C@@]4(C)[C@]3(C)CC[C@H]2C1(C)C | > 40 µM | > 40 µM | > 40 µM | > 40 µM | > 40 µM
6 | CSCC[C@H](NC(=O)OC(C)(C)C)C(=O)O[C@H]1CC[C@]2(C)[C@H]3C(=O)C=C4[C@@H]5C[C@@](C)(C(=O)OCc6ccccc6)CC[C@]5(C)CC[C@@]4(C)[C@]3(C)CC[C@H]2C1(C)C | > 40 µM | > 40 µM | > 40 µM | > 40 µM | > 40 µM
7 | CC(C)(C)OC(=O)N1CCC[C@H]1C(=O)O[C@H]1CC[C@]2(C)[C@H]3C(=O)C=C4[C@@H]5C[C@@](C)(C(=O)OCc6ccccc6)CC[C@]5(C)CC[C@@]4(C)[C@]3(C)CC[C@H]2C1(C)C | > 40 µM | > 40 µM | > 40 µM | > 40 µM | > 40 µM
8 | CSCC[C@H](N)C(=O)O[C@H]1CC[C@]2(C)[C@H]3C(=O)C=C4[C@@H]5C[C@@](C)(C(=O)OCc6ccccc6)CC[C@]5(C)CC[C@@]4(C)[C@]3(C)CC[C@H]2C1(C)C | 10.6 µM | 8.07 µM | 9.96 µM | 7.53 µM | 39.2 µM
9 | CC[C@H](C)[C@H](N)C(=O)O[C@H]1CC[C@]2(C)[C@H]3C(=O)C=C4[C@@H]5C[C@@](C)(C(=O)OCc6ccccc6)CC[C@]5(C)CC[C@@]4(C)[C@]3(C)CC[C@H]2C1(C)C | 9.65 µM | 10 µM | 8.15 µM | 4.97 µM | 9.01 µM
10 | CNCC(=O)O[C@H]1CC[C@]2(C)[C@H]3C(=O)C=C4[C@@H]5C[C@@](C)(C(=O)OCc6ccccc6)CC[C@]5(C)CC[C@@]4(C)[C@]3(C)CC[C@H]2C1(C)C | 8 µM | 3.89 µM | 4.56 µM | 5 µM | 5.76 µM
11 | CC(C)C[C@H](NC(=O)OC(C)(C)C)C(=O)O[C@H]1CC[C@]2(C)[C@H]3C(=O)C=C4[C@@H]5C[C@@](C)(C(=O)OCc6ccccc6)CC[C@]5(C)CC[C@@]4(C)[C@]3(C)CC[C@H]2C1(C)C | > 40 µM | > 40 µM | > 40 µM | > 40 µM | > 40 µM
12 | CC(C)(C)OC(=O)NCC(=O)O[C@H]1CC[C@]2(C)[C@H]3C(=O)C=C4[C@@H]5C[C@@](C)(C(=O)OCc6ccccc6)CC[C@]5(C)CC[C@@]4(C)[C@]3(C)CC[C@H]2C1(C)C | > 40 µM | > 40 µM | > 40 µM | > 40 µM | > 40 µM
13 | CC(C)C[C@H](N)C(=O)O[C@H]1CC[C@]2(C)[C@H]3C(=O)C=C4[C@@H]5C[C@@](C)(C(=O)OCc6ccccc6)CC[C@]5(C)CC[C@@]4(C)[C@]3(C)CC[C@H]2C1(C)C | 43.1 µM | 11.9 µM | 14.9 µM | 22.9 µM | 19.3 µM
14 | CC1(C)[C@@H](NC(=O)CN)CC[C@]2(C)[C@H]3C(=O)C=C4[C@@H]5C[C@@](C)(C(=O)OCc6ccccc6)CC[C@]5(C)CC[C@@]4(C)[C@]3(C)CC[C@@H]12 | 3.01 µM | 2.85 µM | 3.47 µM | 2.44 µM | 3.75 µM
15 | CC(C)(C)OC(=O)N[C@@H](Cc1ccccc1)C(=O)N[C@H]1CC[C@]2(C)[C@H]3C(=O)C=C4[C@@H]5C[C@@](C)(C(=O)OCc6ccccc6)CC[C@]5(C)CC[C@@]4(C)[C@]3(C)CC[C@H]2C1(C)C | > 40 µM | > 40 µM | > 40 µM | > 40 µM | > 40 µM
16 | CC[C@H](C)[C@H](NC(=O)OC(C)(C)C)C(=O)O[C@H]1CC[C@]2(C)[C@H]3C(=O)C=C4[C@@H]5C[C@@](C)(C(=O)OCc6ccccc6)CC[C@]5(C)CC[C@@]4(C)[C@]3(C)CC[C@H]2C1(C)C | > 40 µM | > 40 µM | > 40 µM | > 40 µM | > 40 µM
17 | CSCC[C@H](NC(=O)OC(C)(C)C)C(=O)N[C@H]1CC[C@]2(C)[C@H]3C(=O)C=C4[C@@H]5C[C@@](C)(C(=O)OCc6ccccc6)CC[C@]5(C)CC[C@@]4(C)[C@]3(C)CC[C@H]2C1(C)C | > 40 µM | > 40 µM | > 40 µM | > 40 µM | > 40 µM
18 | CC(C)(C)OC(=O)N[C@@H](Cc1ccccc1)C(=O)O[C@H]1CC[C@]2(C)[C@H]3C(=O)C=C4[C@@H]5C[C@@](C)(C(=O)OCc6ccccc6)CC[C@]5(C)CC[C@@]4(C)[C@]3(C)CC[C@H]2C1(C)C | > 40 µM | > 40 µM | > 40 µM | > 40 µM | > 40 µM
19 | CC1(C)[C@@H](O)CC[C@]2(C)[C@H]3C(=O)C=C4[C@@H]5C[C@@](C)(C(=O)O)CC[C@]5(C)CC[C@@]4(C)[C@]3(C)CC[C@@H]12 [ENOXOLONE] | > 40 µM | > 40 µM | > 40 µM | > 40 µM | > 40 µM
20 | C[C@H](N)C(=O)O[C@H]1CC[C@]2(C)[C@H]3C(=O)C=C4[C@@H]5C[C@@](C)(C(=O)OCc6ccccc6)CC[C@]5(C)CC[C@@]4(C)[C@]3(C)CC[C@H]2C1(C)C | 5 µM | 4.39 µM | 3.07 µM | 3.17 µM | 3.4 µM
21 | CNCC(=O)N[C@H]1CC[C@]2(C)[C@H]3C(=O)C=C4[C@@H]5C[C@@](C)(C(=O)OCc6ccccc6)CC[C@]5(C)CC[C@@]4(C)[C@]3(C)CC[C@H]2C1(C)C | 3.2 µM | 3.41 µM | 3.79 µM | 3.35 µM | 3.17 µM
22 | CC(C)(C)OC(=O)NCC(=O)N[C@H]1CC[C@]2(C)[C@H]3C(=O)C=C4[C@@H]5C[C@@](C)(C(=O)OCc6ccccc6)CC[C@]5(C)CC[C@@]4(C)[C@]3(C)CC[C@H]2C1(C)C | > 40 µM | > 40 µM | > 40 µM | > 40 µM | > 40 µM
23 | CC(C)C[C@H](N)C(=O)N[C@H]1CC[C@]2(C)[C@H]3C(=O)C=C4[C@@H]5C[C@@](C)(C(=O)OCc6ccccc6)CC[C@]5(C)CC[C@@]4(C)[C@]3(C)CC[C@H]2C1(C)C | 2.3 µM | 6.1 µM | 6.21 µM | 3.28 µM | 4.65 µM
24 | CC1(C)[C@@H](OC(=O)[C@@H]2CCCN2)CC[C@]2(C)[C@H]3C(=O)C=C4[C@@H]5C[C@@](C)(C(=O)OCc6ccccc6)CC[C@]5(C)CC[C@@]4(C)[C@]3(C)CC[C@@H]12 | 9.05 µM | 5.22 µM | 6.39 µM | 4.73 µM | 9.63 µM
25 | CN(CC(=O)O[C@H]1CC[C@]2(C)[C@H]3C(=O)C=C4[C@@H]5C[C@@](C)(C(=O)OCc6ccccc6)CC[C@]5(C)CC[C@@]4(C)[C@]3(C)CC[C@H]2C1(C)C)C(=O)OC(C)(C)C | > 40 µM | > 40 µM | > 40 µM | > 40 µM | > 40 µM
26 | CC1(C)[C@@H](OC(=O)CN)CC[C@]2(C)[C@H]3C(=O)C=C4[C@@H]5C[C@@](C)(C(=O)OCc6ccccc6)CC[C@]5(C)CC[C@@]4(C)[C@]3(C)CC[C@@H]12 | 3.3 µM | 3.81 µM | 3.31 µM | 2.75 µM | 4.43 µM
27 | CSCC[C@H](N)C(=O)N[C@H]1CC[C@]2(C)[C@H]3C(=O)C=C4[C@@H]5C[C@@](C)(C(=O)OCc6ccccc6)CC[C@]5(C)CC[C@@]4(C)[C@]3(C)CC[C@H]2C1(C)C | 3.1 µM | 7 µM | 4.09 µM | 6.97 µM | 6.25 µM
28 | C[C@H](NC(=O)OC(C)(C)C)C(=O)O[C@H]1CC[C@]2(C)[C@H]3C(=O)C=C4[C@@H]5C[C@@](C)(C(=O)OCc6ccccc6)CC[C@]5(C)CC[C@@]4(C)[C@]3(C)CC[C@H]2C1(C)C | > 40 µM | > 40 µM | > 40 µM | > 40 µM | > 40 µM
